Compound activity as filed in PubChem.
Diaph inh CS = diaphorase inhibition or chemical oxidation counter-screen; 0.69% of 190,000 active; diaphorase resazurin-to-resorufin fluorescence, NADH, 16 min; bacterial (C. kluyveri) enzyme, not human; inhibition, % at 20 µM;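 active = primary screen inhibition at 20 µM above a set limit, cut at about 50% in these data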;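 also: plate controls were DMSO with full reaction for no effect and wells lacking NADH for full effect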
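Detection: fluorescence of resorufin formed from resazurin, Ex 544/Em 590 nm; test system: Clostridium kluyveri diaphorase enzyme; amount: 0.14 U/mL diaphorase, enzyme working solution; times: 16-min room-temperature incubation before reading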
L major viab = reduces viability of Leishmania major promastigotes; resazurin fluorescence viability; inhibition, % at 10 µM; 9% of 200,000 active; AID 1063;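 also: promastigotes grown with compound for 44 hours at 28 °C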
G6PDH counter = counter-screen for G6PDH assay hits: L. mesenteroides G6PDH inhibition; AID 1020; 0.12% of 200,000 active; inhibition, % at 5 µM; Purified L. mesenteroides G6PDH, diaphorase/resazurin coupled fluorescence, 45 min
Diaph act CS = activates diaphorase or chemically reduces, flagging diaphorase assay artifacts. Diaphorase/resazurin coupled assay, resorufin fluorescence, 16 min; hits give high values; 1 = vehicle wells, 0 = NADH-free wells. 0.005% of 190,000 active. activation factor at 20 µM. AID 1229;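 active = diaphorase activity raised at least twofold by the compound at 20 µM; inactive = activation factor below 2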
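test system = bacterial diaphorase enzyme (C. kluyveri) | quantity = enzyme 0.07 U/mL final | reagent = NADH substrate 0.114 mM plus resazurin dye 0.1 mM, final | incubation = 16 min enzyme reaction, ambient temperature | buffer or medium = HEPES pH 7.4 buffer with MgCl2 and Tween 20 | signal = fluorescence of resorufin, 544 nm excitation, 590 nm emission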
WT yeast gro inh = growth inhibition of WT yeast, mitochondrial fusion screen | 2.1% of 190,000 active | inhibition, % at 10 µM | AID 1362 | mitochondrial fusion phenotypic screen, WT strain; in the data active = inhibition above about 58%; tested in S. cerevisiae
An asterisk follows results filed as active; . = no result given. The list is not random: actives were taken first. Their share in the collection is about 11%. Rule as the data show it, unless noted: active = inhibition above about 50%; inactive = the rest.

SMILES	Diaph inh CS	L major viab	G6PDH counter	Diaph act CS	WT yeast gro inh
O=c1c(Cc2ccc(F)cc2)c(O)ccn1CCCn1ccnc1	-8	-7	4	1.1	6
Cc1nn(-c2cc(N3CCCCC3)ccc2[N+](=O)[O-])c(=O)c2ccccc12	8	21	7	0.9	-9
O=C(NC1CCCCC1)C(c1ccc(F)cc1)N(Cc1ccccc1)C(=O)CN1C(=O)c2ccccc2S1(=O)=O (centres undefined)	9	58*	0	0.9	0
O=C(NC(=S)NCCC1=CCCCC1)c1ccccc1Br	8	-2	14	0.9	64*
COc1ccc(C(=O)NCC(=O)NCC2COc3ccccc3O2)cc1 (centres undefined)	-7	4	0	1.1	2
Cc1cc(C)c2c(N)c(C(=O)NCC3CCCCC3)sc2n1	16	77*	3	0.8	12
Cc1c(C(=O)O)c(C(=O)O)nc2ccc(N3CCOCC3)cc12	55*	3	14	0.5	-3
COC(=O)C1=C(N)OC2=C(C(=O)CC(C)(C)C2)C1c1cccnc1 (centres undefined)	7	50*	4	0.9	2
COc1ccc(C2CC(=O)N3CN(c4ccccc4F)CSC3=C2C#N)cc1OC (centres undefined)	53*	-6	11	0.5	-1
Cc1cc(/C=N/Nc2nc(N3CCOCC3)nc(N3CCOCC3)n2)c(C)n1-c1ccccc1	-6	8	-3	1.1	5
CCOC(=O)c1c(NC(=O)COC)sc(C)c1C	-1	0	2	1	3
COc1cccc(CN2CCN(Cc3nc(C(C)C)cs3)CC2CCO)c1 (centres undefined)	.	-4	8	.	-2
O=C(CCCOc1ccccc1)N1CCc2ccccc2C1	14	-5	-3	0.9	5
O=[N+]([O-])c1ccc2c(c1)ncn2-c1ccccc1	-8	1	5	1.1	-1
CC(=O)Nc1ccccc1N(CC(O)Cn1c2ccccc2c2ccccc21)S(=O)(=O)c1ccc(C)cc1 (centres undefined)	25	64*	-3	0.8	15
O=C(O)c1ccccc1-n1c(-c2ccccc2)cc2c1CCCC2=O	15	-5	12	0.9	-1
CCN(CC)c1ccc(NC(=O)c2ccc3c(c2)c(C)c(C)n3C)cc1	13	45	5	0.9	18
Cn1c(SCC(=O)NNC(=O)Cc2ccccc2)nnc1-c1ccc(Cl)cc1	8	-5	5	0.9	33
COc1ccc(C(=O)Nc2ccc(Cl)cc2C(=O)N2CCCC(C)C2)cc1OC (centres undefined)	14	3	6	0.9	7
CCc1nccn1S(=O)(=O)c1ccc(Br)cc1Br	5	89*	1	0.9	-25
C[C@@H]1NC(=O)[C@H](CCC(=O)O)NC(=O)c2cc([N+](=O)[O-])cc(F)c2NCCC[C@@H](C(N)=O)NC1=O	19	-3	12	0.8	-19
Cc1c(O)nc(SCC(=O)Nc2ccc3c4c(cccc24)CC3)n(-c2ccc(F)cc2)c1=O	26	29	-4	0.7	2
O=C1CCCN1CCCNc1ncnc2c1[nH]c1ccc(Cl)cc12	17	39	-41	0.8	10
Cc1cccc2cc(CN(C(=S)NCC(C)C)C3CCCC3)c(=O)[nH]c12	22	65*	-4	0.8	6
COc1ccc(OC)c(S(=O)(=O)N2c3ccccc3CC2C)c1 (centres undefined)	10	100*	8	0.9	-1
SMILES	Diaph inh CS	L major viab	G6PDH counter	Diaph act CS	WT yeast gro inh
O=C(NCCN1CCOCC1)c1ccc([N+](=O)[O-])cc1[N+](=O)[O-]	7	71*	3	0.9	-11
CC(CNC(=O)COc1ccccc1)OC(=O)Nc1ccc(Cl)c(Cl)c1 (centres undefined)	18	2	-18	0.8	82*
C/C=C/C=N/Nc1nc(C)cc(=O)[nH]1	15	0	9	0.9	-13
CN1CCC(OC(=O)c2ccco2)CC1	10	-4	2	0.9	14
COc1cc(/C=C/C(=O)Nc2nnc(CC(C)C)s2)cc(OC)c1OC	0	59*	-5	1	-9
Cc1ccc2c(C(=O)N3CCN(c4ccccc4)CC3)cc(-c3cccnc3)nc2c1C	-1	45	18	1	73*
CC(C)C(=O)Nc1ncc2c(n1)CC(c1cccs1)CC2=O (centres undefined)	11	-8	-2	0.9	-3
CCC(C)NS(=O)(=O)c1ccc(NC(=O)C(Sc2ccccc2)c2ccccc2)cc1 (centres undefined)	25	68*	-14	0.8	10
Cc1ccccc1C(=O)NC1CCN(CC(=O)Nc2ccc3c(c2)OCCO3)CC1	2	90*	8	1	-3
CN(c1ccccc1)c1ccc(/C=N/NC(=O)CC#N)cc1	6	-3	4	0.9	-9
Cn1c(C(=O)NCCN2CCN(c3ccccc3F)CC2)cc2c(=O)n(C)c3ccccc3c21	14	51*	-56	0.9	4
COc1ccc(Cn2cc3c(-c4ccc(F)cc4)nnc-3c3cc(OC)c(OC)cc32)cc1	-48	17	-51	1.5	-3
O=C(Nc1ccc(Cl)c(Cl)c1)Nc1cc(S(=O)(=O)N2CCOCC2)ccc1N1CCCC1	23	69*	4	0.8	3
C=CCn1c(=O)c2ccccc2n2c(SCC(=O)Nc3sc(C)c(CC)c3C(=O)OCC)nnc12	19	71*	-17	0.8	6
O=C(NC(c1ccccc1)c1cc(Cl)c2cccnc2c1O)c1cccnc1 (centres undefined)	12	98*	5	0.9	-12
O=c1oc(/C=C/c2ccccc2)nc2sc3c(c12)CCC3	10	-4	6	0.9	-7
COc1ccc(-c2nc(-c3ccccc3)c(-c3cccs3)[nH]2)cc1OC	4	66*	10	1	44
CC(=O)c1ccc(NS(=O)(=O)c2ccccc2)cc1	12	8	2	0.9	-7
OC1CCCN(c2c3c(nc4cc(-c5cccc(Cl)c5)nn24)CCC3)C1 (centres undefined)	13	-2	4	0.9	67*
Cc1ccccc1CSCCNC(=S)Nc1ccccc1	14	29	-2	0.9	71*
Cc1nn(-c2ccccc2Cl)c(Cl)c1/C=N/Nc1cccc(C(=O)O)c1	4	25	-2	1	-14
O=S(=O)(NCCc1csc(-c2ccc(C(F)(F)F)cc2)n1)c1ccc2c(c1)OCCO2	22	-8	2	0.8	74*
Cc1cccc(NC(=O)c2sc(Cl)nc2C)c1C	-14	-2	15	1.1	13
